Tests used:
[1] = Ratio of GI50 for antiproliferative activity against human hTERT-BJ cells incubated for 48 hrs by SRB assay to GI50 for antiproliferative activity against human A549 cells incubated for 48 hrs by SRB assay
Method in brief: (§1)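 Selectivity is GI50 in the nontumor BJ-hTERT fibroblasts divided by GI50 in each tumor line. All values come from the same 48 h SRB assay, with 0.01−100 μM serial dilutions.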

[2] = tested on: SW1573; experiment: Antiproliferative activity against human SW1573 cells incubated for 48 hrs in absence of P-gp and CYP3A4/5 inhibitor verapamil by SRB assay; type: functional; details: SW1573, 48 h
Method in brief: (§2)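 Wild-type SW1573 (2500 cells/well) and P-gp-overexpressing SW1573/Pgp (5000 cells/well) in RPMI 1640 with 5% FBS. Seeded 24 h, then exposed 48 h to serial dilutions (0.01−100 μM) with or without 10 μM verapamil (final) in the medium. Paclitaxel and vinblastine were reference drugs. SRB read at 530/620 nm. GI50 by NCI formulas, mean of at least two independent experiments ± SD.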

[3] = tested on: SW1573; experiment: (§3) Resistance factor, ratio of GI50 for Antiproliferative activity against human SW1573 cells over-expressing P-gp incubated for 48 hrs in absence of P-gp and CYP3A4/5 inhibitor verapamil by SRB assay to GI50 for antiproliferative activity against human SW1573 cells incubated for 48 hrs in absence of P-gp and CYP3A4/5 inhibitor verapamil by SRB assay; type: functional
Method in brief: (§4)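 Resistance factor is GI50 in SW1573/Pgp divided by GI50 in wild-type SW1573. Both come from 48 h SRB assays, run with 10 μM verapamil (final) or without it.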

[4] = tested on: HeLa; experiment: Antiproliferative activity against human HeLa cells incubated for 48 hrs by SRB assay; type: functional
Method in brief: (§5)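 Cells kept in RPMI 1640 with 5% FBS and 2 mM L-glutamine at 37 °C under 5% CO2. Seeded at 2500 (A549, HBL-100, HeLa, SW1573) or 5000 (T-47D, WiDr, BJ-hTERT) cells/well and left 24 h. Compounds added as serial dilutions (0.01−100 μM) for 48 h. SRB staining read at 530 and 620 nm. GI50 calculated by NCI formulas. Mean of at least two independent experiments ± SD.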

[5] = Ratio of GI50 for antiproliferative activity against human hTERT-BJ cells incubated for 48 hrs by SRB assay to GI50 for antiproliferative activity against human HeLa cells incubated for 48 hrs by SRB assay; type: toxicity, cell-based; details: hTERT-BJ cells versus HeLa cells, read-out: RatioGI50; method in brief: as §1
[6] = tested on: HBL-100; experiment: Antiproliferative activity against human HBL100 cells incubated for 48 hrs by SRB assay; type: functional; details: HBL-100, 48 h; method in brief: as §5
[7] = tested on: SW1573; experiment: Antiproliferative activity against human SW1573 cells over-expressing P-gp incubated for 48 hrs in absence of P-gp and CYP3A4/5 inhibitor verapamil by SRB assay; type: functional; details: SW1573, 48 h; method in brief: as §2
[8] = tested on: SW1573; experiment: as §3, with “presence” for “absence”; type: functional; method in brief: as §4
[9] = Ratio of GI50 for antiproliferative activity against human hTERT-BJ cells incubated for 48 hrs by SRB assay to GI50 for antiproliferative activity against human WiDr cells incubated for 48 hrs by SRB assay; type: toxicity, cell-based; details: hTERT-BJ cells versus WiDr cells, read-out: RatioGI50; method in brief: as §1
[10] = Antiproliferative activity against human hTERT-BJ cells incubated for 48 hrs by SRB assay; type: cell-based; method in brief: as §5
[11] = Ratio of GI50 for antiproliferative activity against human hTERT-BJ cells incubated for 48 hrs by SRB assay to GI50 for antiproliferative activity against human SW1573 cells incubated for 48 hrs by SRB assay; type: toxicity, cell-based; details: hTERT-BJ cells versus SW1573 cells, read-out: RatioGI50; method in brief: as §1
[12] = tested on: WiDr; experiment: Antiproliferative activity against human WiDr cells incubated for 48 hrs by SRB assay; type: functional; method in brief: as §5
[13] = Ratio of GI50 for antiproliferative activity against human hTERT-BJ cells incubated for 48 hrs by SRB assay to GI50 for antiproliferative activity against human T47D cells incubated for 48 hrs by SRB assay; type: toxicity, cell-based; details: hTERT-BJ cells versus T47D cells, read-out: RatioGI50; method in brief: as §1
[14] = tested on: SW1573; experiment: Antiproliferative activity against human SW1573 cells over-expressing P-gp incubated for 48 hrs in presence of P-gp and CYP3A4/5 inhibitor verapamil by SRB assay; type: functional; details: SW1573, 48 h; method in brief: as §2
[15] = tested on: SW1573; experiment: Antiproliferative activity against human SW1573 cells incubated for 48 hrs in presence of P-gp and CYP3A4/5 inhibitor verapamil by SRB assay; type: functional; details: SW1573, 48 h; method in brief: as §2
[16] = tested on: A549; experiment: Antiproliferative activity against human A549 cells incubated for 48 hrs by SRB assay; type: functional; details: A549, 48 h; method in brief: as §5
[17] = tested on: SW1573; experiment: Antiproliferative activity against human SW1573 cells incubated for 48 hrs by SRB assay; type: functional; details: SW1573, 48 h; method in brief: as §5
[18] = Ratio of GI50 for antiproliferative activity against human hTERT-BJ cells incubated for 48 hrs by SRB assay to GI50 for antiproliferative activity against human HBL100 cells incubated for 48 hrs by SRB assay; method in brief: as §1
[19] = tested on: T47D; experiment: Antiproliferative activity against human T47D cells incubated for 48 hrs by SRB assay; type: functional; method in brief: as §5

GI50 [2]: 3000 nM
GI50 [4]: 3.2 µM
GI50 [7]: 3.3 µM
GI50 [14]: 2300 nM
GI50 [15]: 3.5 µM
GI50 [16]: 3.1 µM
GI50 [17]: 3.3 µM
GI50 [19]: 3.9 µM
SMILES: CO[C@H]1O[C@@](C)([C@H]2CC(C)=C(C)C(=O)O2)[C@H]2CC[C@H]3[C@@H]4[C@@H](O)C=C5[C@@H](O)C=CC(=O)[C@]5(C)[C@H]4CC[C@]123
RatioGI50 [1]: 2 - 10
RatioGI50 [3]: 1.1
selectivity ratio at 48 h [5]: 2 to 10
GI50 [6]: 3.6 µM
RatioGI50 [8]: 0.7
selectivity ratio at 48 h [9]: 2 to 10
GI50 at 48 h [10]: > 10 µM
selectivity ratio at 48 h [11]: 2 to 10
GI50 [12]: > 10 µM
selectivity ratio at 48 h [13]: 2 to 10
RatioGI50 [18]: 2 - 10

Source: ChEMBL document CHEMBL4316659, “Selective Antiproliferative Withanolides from Species in the Genera Eriolarynx and Deprea” (J Nat Prod, 2019)
